Values after ≈ are worked out from the molar mass of the structure shown.
Tests used:
Staphylococcus aureus [1] = assay: Antibacterial activity against Staphylococcus aureus ATCC 25923 by broth microdilution method; assay type: functional
Staphylococcus aureus [2] = assay: Antibacterial activity against methicillin-resistant Staphylococcus aureus ATCC 700699 by broth microdilution method; assay type: functional; conditions: Mu50
Staphylococcus aureus [3] = assay: Antibacterial activity against Staphylococcus aureus ATCC 29213 by broth microdilution method; assay type: functional
Escherichia coli = assay: Antibacterial activity against Escherichia coli ATCC 9637 by broth microdilution method; assay type: functional; conditions: W
In short: (§1)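 Bacteria were tested by the NCCLS method in Mueller Hinton broth, with gentamicin and norfloxacin as reference drugs.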

Pseudomonas aeruginosa = assay: Antibacterial activity against Pseudomonas aeruginosa ATCC BAA-427 by broth microdilution method; assay type: functional; in short: as §1
Klebsiella pneumoniae = assay: Antibacterial activity against Klebsiella pneumoniae ATCC 27736 by broth microdilution method; assay type: functional; in short: as §1
Candida albicans = assay: Anti-fungal activity against Candida albicans after 48 hrs by broth microdilution method; assay type: functional
Cryptococcus neoformans = assay: Anti-fungal activity against Cryptococcus neoformans after 48 hrs by broth microdilution method; assay type: functional
Sporothrix schenckii = assay: Anti-fungal activity against Sporothrix schenckii after 48 hrs by broth microdilution method; assay type: functional
[4] = system: Trichophyton mentagrophytes; assay: Anti-fungal activity against Trichophyton mentagrophytes after 48 hrs by broth microdilution method; assay type: functional
Aspergillus fumigatus = assay: Anti-fungal activity against Aspergillus fumigatus after 48 hrs by broth microdilution method; assay type: functional
Candida parapsilosis = assay: Anti-fungal activity against Candida parapsilosis ATCC 22019 after 48 hrs by broth microdilution method; assay type: functional; conditions: Lodderomyces parapsilosis, ATCC 22019, 48 h
Staphylococcus aureus [5] = assay: Antibacterial activity against gentamicin-resistant Staphylococcus aureus ATCC 33592 by broth microdilution method; assay type: functional
Plasmodium falciparum = assay: Antimalarial activity against chloroquine-sensitive Plasmodium falciparum 3D7 after 72 hrs by SYBR Green-1 staining based fluorescence assay; assay type: functional; conditions: 3D7, 72 h
[6] = Cytotoxicity against monkey Vero C1008 cells after 72 hrs by MTT assay; assay type: cell-based; conditions: chlorocebus sabaeus

Row | SMILES | MIC (Staphylococcus aureus [1]) [µg/mL] | MIC (Staphylococcus aureus [2]) [µg/mL] | MIC (Staphylococcus aureus [3]) [µg/mL] | MIC (Escherichia coli) [µg/mL] | MIC (Pseudomonas aeruginosa) [µg/mL] | MIC (Klebsiella pneumoniae) [µg/mL] | MIC (Candida albicans) [µg/mL] | MIC (Cryptococcus neoformans) [µg/mL] | MIC (Sporothrix schenckii) [µg/mL] | MIC [4] [µg/mL] | MIC (Aspergillus fumigatus) [µg/mL] | MIC (Candida parapsilosis) [µg/mL] | MIC (Staphylococcus aureus [5]) [µg/mL] | IC50 (Plasmodium falciparum) [µM] | IC50 (Staphylococcus aureus [1]) [µg/mL] | IC50 (Staphylococcus aureus [3]) [µg/mL] | IC50 (Escherichia coli) [µg/mL] | IC50 (Pseudomonas aeruginosa) [µg/mL] | IC50 (Klebsiella pneumoniae) [µg/mL] | IC50 (Candida albicans) [µg/mL] | further results
1 | O=c1c2ccccc2sn1-c1cccc(C(F)(F)F)c1 | 6.25 (≈ 21.2 µM) | 6.25 (≈ 21.2 µM) | 6.25 (≈ 21.2 µM) | > 50 | > 50 | > 50 | 25 (≈ 84.7 µM) | 12.5 (≈ 42.3 µM) | 12.5 (≈ 42.3 µM) | 12.5 (≈ 42.3 µM) | 25 (≈ 84.7 µM) | 25 (≈ 84.7 µM) | 6.25 (≈ 21.2 µM) | > 2 | – | – | – | – | – | – | –
2 | O=c1c2ccccc2sn1-c1cccc(F)c1 | 6.25 (≈ 25.5 µM) | 6.25 (≈ 25.5 µM) | 12.5 (≈ 51 µM) | > 50 | > 50 | > 50 | 12.5 (≈ 51 µM) | 12.5 (≈ 51 µM) | 12.5 (≈ 51 µM) | 12.5 (≈ 51 µM) | 25 (≈ 102 µM) | 12.5 (≈ 51 µM) | 6.25 (≈ 25.5 µM) | > 2 | – | – | – | – | – | – | –
3 | O=c1c2ccccc2sn1-c1ccccc1I | 12.5 (≈ 35.4 µM) | 25 (≈ 70.8 µM) | 12.5 (≈ 35.4 µM) | > 50 | > 50 | > 50 | 25 (≈ 70.8 µM) | 25 (≈ 70.8 µM) | 25 (≈ 70.8 µM) | 25 (≈ 70.8 µM) | 50 (≈ 142 µM) | 25 (≈ 70.8 µM) | 12.5 (≈ 35.4 µM) | > 2 | – | – | – | – | – | – | –
4 | O=c1c2ccccc2sn1-c1ccccc1F | 25 (≈ 102 µM) | 6.25 (≈ 25.5 µM) | 12.5 (≈ 51 µM) | > 50 | > 50 | > 50 | 12.5 (≈ 51 µM) | 12.5 (≈ 51 µM) | 12.5 (≈ 51 µM) | 12.5 (≈ 51 µM) | 25 (≈ 102 µM) | 12.5 (≈ 51 µM) | 12.5 (≈ 51 µM) | > 2 | – | – | – | – | – | – | –
5 | COc1ccc(-n2sc3ccccc3c2=O)cc1 | 1.6 (≈ 6.22 µM) | 0.73 (≈ 2.84 µM) | 1.9 (≈ 7.38 µM) | > 50 | > 50 | > 50 | 3.5 (≈ 13.6 µM) | 1.1 (≈ 4.27 µM) | 0.8 (≈ 3.11 µM) | > 50 | 11 (≈ 42.7 µM) | 0.7 (≈ 2.72 µM) | – | > 2 | 1.5 (≈ 5.83 µM) | 1.2 (≈ 4.66 µM) | > 50 | > 50 | > 50 | 2.4 (≈ 9.33 µM) | IC50 (Cryptococcus neoformans): 0.9 µg/mL (≈ 3.5 µM); IC50 (Sporothrix schenckii): 0.4 µg/mL (≈ 1.55 µM); IC50 [4]: > 50 µg/mL; IC50 (Aspergillus fumigatus): 6.9 µg/mL (≈ 26.8 µM); IC50 (Candida parapsilosis): 0.6 µg/mL (≈ 2.33 µM); CC50 at 72 h [6]: 32.6 µM
6 | O=c1c2ccccc2sn1-c1ccccc1Cl | 25 (≈ 95.5 µM) | 12.5 (≈ 47.8 µM) | 12.5 (≈ 47.8 µM) | > 50 | > 50 | > 50 | 25 (≈ 95.5 µM) | 12.5 (≈ 47.8 µM) | 12.5 (≈ 47.8 µM) | 12.5 (≈ 47.8 µM) | 25 (≈ 95.5 µM) | 25 (≈ 95.5 µM) | 12.5 (≈ 47.8 µM) | > 2 | – | – | – | – | – | – | –
7 | COc1ccccc1-n1sc2ccccc2c1=O | 2 (≈ 7.77 µM) | 1.07 (≈ 4.16 µM) | 2.4 (≈ 9.33 µM) | > 50 | > 50 | > 50 | 7.2 (≈ 28 µM) | 3.8 (≈ 14.8 µM) | 4 (≈ 15.5 µM) | 2.6 (≈ 10.1 µM) | > 50 | 3.2 (≈ 12.4 µM) | – | > 2 | 1 (≈ 3.89 µM) | 1.6 (≈ 6.22 µM) | > 50 | > 50 | > 50 | 2.9 (≈ 11.3 µM) | IC50 (Cryptococcus neoformans): 0.9 µg/mL (≈ 3.5 µM); IC50 (Sporothrix schenckii): 0.6 µg/mL (≈ 2.33 µM); IC50 [4]: 0.7 µg/mL (≈ 2.72 µM); IC50 (Aspergillus fumigatus): > 50 µg/mL; IC50 (Candida parapsilosis): 0.7 µg/mL (≈ 2.72 µM); CC50 at 72 h [6]: 24.5 µM
8 | COC(=O)[C@@H](NC(=O)[C@H](C(C)C)n1sc2ccccc2c1=O)C(C)C | > 50 | > 50 | > 50 | > 50 | > 50 | > 50 | > 50 | > 50 | > 50 | > 50 | > 50 | > 50 | – | > 2 | > 50 | > 50 | > 50 | > 50 | > 50 | > 50 | IC50 (Staphylococcus aureus [2]): > 50 µg/mL; IC50 (Cryptococcus neoformans): > 50 µg/mL; IC50 (Sporothrix schenckii): > 50 µg/mL; IC50 [4]: > 50 µg/mL; IC50 (Aspergillus fumigatus): > 50 µg/mL; IC50 (Candida parapsilosis): > 50 µg/mL
9 | COC(=O)[C@H](CC(C)C)n1sc2ccccc2c1=O | 3.5 (≈ 12.5 µM) | 3.5 (≈ 12.5 µM) | 6.9 (≈ 24.7 µM) | > 50 | > 50 | > 50 | 1.9 (≈ 6.8 µM) | 10.5 (≈ 37.6 µM) | 20.4 (≈ 73 µM) | 11.4 (≈ 40.8 µM) | > 50 | 4.9 (≈ 17.5 µM) | – | > 2 | 2.1 (≈ 7.52 µM) | 2.7 (≈ 9.66 µM) | > 50 | > 50 | > 50 | 1.5 (≈ 5.37 µM) | IC50 (Staphylococcus aureus [2]): 2.1 µg/mL (≈ 7.52 µM); IC50 (Cryptococcus neoformans): 8.6 µg/mL (≈ 30.8 µM); IC50 (Sporothrix schenckii): 2.9 µg/mL (≈ 10.4 µM); IC50 [4]: 6.2 µg/mL (≈ 22.2 µM); IC50 (Candida parapsilosis): 2.4 µg/mL (≈ 8.59 µM)
10 | CC(=O)Nc1ccccc1-n1sc2ccccc2c1=O | > 50 | > 50 | > 50 | > 50 | > 50 | > 50 | > 50 | > 50 | > 50 | > 50 | > 50 | > 50 | – | > 2 | > 50 | > 50 | > 50 | > 50 | > 50 | > 50 | IC50 (Staphylococcus aureus [2]): > 50 µg/mL; IC50 (Cryptococcus neoformans): > 50 µg/mL; IC50 (Sporothrix schenckii): > 50 µg/mL; IC50 [4]: > 50 µg/mL; IC50 (Aspergillus fumigatus): > 50 µg/mL; IC50 (Candida parapsilosis): > 50 µg/mL
11 | O=c1c2ccccc2sn1-c1cccc(Cl)c1 | 6.25 (≈ 23.9 µM) | 3.12 (≈ 11.9 µM) | 6.25 (≈ 23.9 µM) | > 50 | > 50 | > 50 | 25 (≈ 95.5 µM) | 12.5 (≈ 47.8 µM) | 12.5 (≈ 47.8 µM) | 12.5 (≈ 47.8 µM) | 25 (≈ 95.5 µM) | 25 (≈ 95.5 µM) | 6.25 (≈ 23.9 µM) | > 2 | – | – | – | – | – | – | –
12 | CC[C@H](C)[C@@H](C(=O)OC)n1sc2ccccc2c1=O | 4.2 (≈ 15 µM) | 0.89 (≈ 3.19 µM) | 4.3 (≈ 15.4 µM) | > 50 | > 50 | > 50 | 2.5 (≈ 8.95 µM) | 8.3 (≈ 29.7 µM) | 18.2 (≈ 65.1 µM) | > 50 | 12.5 (≈ 44.7 µM) | 4.5 (≈ 16.1 µM) | – | > 2 | 2 (≈ 7.16 µM) | 2.1 (≈ 7.52 µM) | > 50 | > 50 | > 50 | 1.6 (≈ 5.73 µM) | IC50 (Staphylococcus aureus [2]): 0.43 µg/mL (≈ 1.54 µM); IC50 (Cryptococcus neoformans): 7.3 µg/mL (≈ 26.1 µM); IC50 (Sporothrix schenckii): 4.7 µg/mL (≈ 16.8 µM); IC50 [4]: > 50 µg/mL; IC50 (Candida parapsilosis): 3.1 µg/mL (≈ 11.1 µM)
